# Published values gathered from unrelated publications.
# Compare with care: the assays were run in different laboratories.
# Target: Rho-associated protein kinase 1 (ROCK1, Homo sapiens, UniProt Q13464)
Compound,effect on,action,technique,concentration,quantity,result
C=CC(=O)N1CCC[C@@H](n2nc(-c3ccc(Oc4ccccc4)cc3)c3c(N)ncnc32)C1,enzyme activity,inhibitor,,1 µM,inhibition,26%
CN1CCN(C(=O)c2ccc(NC(=O)Nc3ccc(N(C)c4ccnc(Nc5ccc(CS(C)(=O)=O)cc5)n4)cc3)cc2)CC1,binding,,,1 µM,remaining binding,17%
Cc1cc(O)c(-c2ccc([C@@H](C)CN(C)C)cc2)c2c1[nH]c(=O)c1sccc12,enzyme activity,inhibitor,,0.1 µM,inhibition,-3.74%
Cc1cc(-c2ccnc3[nH]cc(F)c23)cc(F)c1[C@@]1(O)[C@H](C)CN(C2CCS(=O)(=O)CC2)C[C@@H]1C,enzyme activity,inhibitor,,0.1 µM,remaining activity,7.04%
CCCCC(=O)Nc1ccc(-c2ccc3ncn(CCC)c(=O)c3c2)cn1,binding,,competition with immobilised ligand,0.5 µM,remaining binding,100%
COc1ccc2oc(-c3ccc4nc(N)oc4c3)c/c(=N\c3ccccc3NC(=O)CCN)c2c1,binding,,,1 µM,remaining binding,106%
C[C@H]1CC[C@H](n2c3cnccc3c3cnc(Nc4ccc5c(n4)CCN(C(=O)CO)C5)nc32)CC1,cell-free assay,,,1 µM,remaining signal,100%
CO[C@@H]1[C@H](N(C)C(=O)c2ccccc2)C[C@H]2O[C@]1(C)n1c3ccccc3c3c4c(c5c6ccccc6n2c5c31)C(=O)NC4,enzyme activity,inhibitor,,1 µM,inhibition,43%
Cc1cc(-c2ccnc3[nH]cc(F)c23)cc(F)c1[C@@]1(O)[C@H](C)CN(C(=O)CN)C[C@@H]1C,enzyme activity,inhibitor,,15 nM,remaining activity,48.7%
